Measured values as given in ChEMBL document CHEMBL3808334, “Synthesis and in vitro evaluation of novel triazine analogues as anticancer agents and their interaction studies with bovine serum albumin” (Eur J Med Chem, 2016).

Key:
[1] = system: SR; assay: Growth inhibition of human SR cells assessed as cell growth at 10 uM incubated for 48 hrs by sulforhodamine B assay; assay type: functional; conditions: read-out: Activity
[2] = Growth inhibition of human DU145 cells incubated for 48 hrs by sulforhodamine B assay; assay type: functional; conditions: DU-145, 48 h; for CC50: read-out: pLC50 (the source's name) (converted)
Summary of the method: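 Cells seeded at 5,000–40,000/well according to doubling time and preincubated 24 h at 37 °C, 5% CO2. Time-zero plates were TCA-fixed. DMSO concentrate was diluted in medium with 50 µg/ml gentamicin to give five concentrations (10-fold or ½ log steps), then exposed 48 h. Cells were TCA-fixed, stained with 0.4% SRB and read at 515 nm. Percent growth was taken against time-zero and control; GI50, TGI and LC50 derived.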

[3] = system: MDA-MB-435; assay: Growth inhibition of human MDA-MB-435 cells incubated for 48 hrs by sulforhodamine B assay; assay type: functional; conditions: MDA-MB-435, 48 h
Summary of the method: (§1)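 Cells were plated at 5,000–40,000 per well according to doubling time and preincubated 24 h at 37 °C in 5% CO2; time-zero plates were then TCA-fixed. Five concentrations (10-fold or ½-log dilutions, DMSO stock) were incubated 48 h. Cells were TCA-fixed, stained with 0.4% SRB and read at 515 nm. GI50 was taken where [(Ti−Tz)/(C−Tz)]×100 = 50.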

[4] = Growth inhibition of human UACC62 cells assessed as cell growth at 10^-5 M incubated for 48 hrs by sulforhodamine B assay; assay type: functional; conditions: UACC-62, 48 h, read-out: Activity
[5] = system: HT-29; assay: Growth inhibition of human HT-29 cells assessed as cell growth at 10^-5 M incubated for 48 hrs by sulforhodamine B assay; assay type: functional; conditions: HT-29, 48 h, read-out: Activity
[6] = Growth inhibition of human SKOV3 cells assessed as cell growth at 10^-5 M incubated for 48 hrs by sulforhodamine B assay; assay type: functional; conditions: SK-OV-3, 48 h, read-out: Activity
[7] = system: 786-0; assay: Growth inhibition of human 786-0 cells assessed as cell growth at 10^-5 M incubated for 48 hrs by sulforhodamine B assay; assay type: functional; conditions: 786-0, 48 h, read-out: Activity
Summary of the method: (§2)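 Five-dose assay: five concentrations from 10-fold or ½-log serial dilutions. Cells are plated at 5,000–40,000 per well according to doubling time, grown 24 h, then exposed 48 h at 37 °C, 5% CO₂. Fixed with cold 50% TCA (final addition) for 60 min at 4 °C and stained with 0.4% SRB in 1% acetic acid. Bound dye is solubilized in 10 mM Tris base and read at 515 nm. GI₅₀ is where [(Ti−Tz)/(C−Tz)]×100 = 50, with a time-zero plate as Tz.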

[8] = system: K562; assay: Growth inhibition of human K562 cells incubated for 48 hrs by sulforhodamine B assay; assay type: functional; conditions: K562, 48 h; summary of the method: as §1
[9] = Growth inhibition of human OVCAR5 cells incubated for 48 hrs by sulforhodamine B assay; assay type: functional; conditions: OVCAR-5, 48 h; summary of the method: as §1
[10] = Growth inhibition of human SNB19 cells assessed as cell growth at 10^-6 M incubated for 48 hrs by sulforhodamine B assay; assay type: functional; conditions: SNB-19, 48 h, read-out: Activity
[11] = Growth inhibition of human MOLT4 cells assessed as cell growth at 10^-5 M incubated for 48 hrs by sulforhodamine B assay; assay type: functional; conditions: MOLT-4, 48 h, read-out: Activity
[12] = Growth inhibition of human RPMI8226 cells assessed as cell growth at 10^-4 M incubated for 48 hrs by sulforhodamine B assay; assay type: functional; conditions: RPMI-8226, 48 h, read-out: Activity
[13] = Growth inhibition of human HOP62 cells assessed as cell growth at 10^-6 M incubated for 48 hrs by sulforhodamine B assay; assay type: functional; conditions: HOP-62, 48 h, read-out: Activity
[14] = Growth inhibition of human BT549 cells assessed as cell growth at 10^-7 M incubated for 48 hrs by sulforhodamine B assay; assay type: functional; conditions: BT-549, 48 h, read-out: Activity; summary of the method: as §2
[15] = system: NCI-H23; assay: Growth inhibition of human NCI-H23 cells assessed as cell growth at 10^-6 M incubated for 48 hrs by sulforhodamine B assay; assay type: functional; conditions: NCI-H23, 48 h, read-out: Activity
[16] = system: U-251; assay: Growth inhibition of human U251 cells assessed as cell growth at 10^-6 M incubated for 48 hrs by sulforhodamine B assay; assay type: functional; conditions: U-251, 48 h, read-out: Activity
[17] = system: NCI/ADR-RES; assay: Growth inhibition of human NCI/ADR-RES cells assessed as cell growth at 10 uM incubated for 48 hrs by sulforhodamine B assay; assay type: functional; conditions: read-out: Activity
[18] = system: NCI/ADR-RES; assay: Growth inhibition of human NCI/ADR-RES cells incubated for 48 hrs by sulforhodamine B assay; assay type: functional; summary of the method: as §1
[19] = biological target: Albumin (Bos taurus, UniProt P02769); assay: Binding affinity to bovine serum albumin assessed as binding constant in emission spectra by Benesie-Hildebrand plot analysis; assay type: ADME; conditions: cattle, isolated protein
Summary of the method: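 BSA, 10 µM, in 0.1 M phosphate buffer pH 7.4, titrated with compound (0–20 µM per the figure; diluted from 10⁻³ mol L⁻¹ DMSO stocks). Run at 300 K in a 1 cm quartz cell. UV spectra taken 200–800 nm after 5 min equilibration; fluorescence excited at 280 nm, emission 351 nm, slit 10 nm. K is the intercept/slope ratio of a linear fit of 1/(A₀−A) or 1/(F₀−F) vs 1/[compound].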

[20] = Growth inhibition of human Hs 578T cells assessed as cell growth at 10^-5 M incubated for 48 hrs by sulforhodamine B assay; assay type: functional; conditions: read-out: Activity
[21] = Growth inhibition of human MOLT4 cells assessed as cell growth at 10^-8 M incubated for 48 hrs by sulforhodamine B assay; assay type: functional; conditions: MOLT-4, 48 h, read-out: Activity
[22] = Growth inhibition of human OVCAR3 cells assessed as cell growth at 10^-6 M incubated for 48 hrs by sulforhodamine B assay; assay type: functional; conditions: OVCAR-3, 48 h, read-out: Activity
[23] = Growth inhibition of human SF539 cells assessed as cell growth at 10^-5 M incubated for 48 hrs by sulforhodamine B assay; assay type: functional; conditions: SF-539, 48 h, read-out: Activity
[24] = system: NCI-H522; assay: Growth inhibition of human NCI-H522 cells assessed as cell growth at 10^-7 M incubated for 48 hrs by sulforhodamine B assay; assay type: functional; conditions: NCI-H522, 48 h, read-out: Activity
[25] = read-out: LC50 (the source's name)
[26] = read-out: pLC50 (the source's name) (converted)

Sequence of Albumin (P02769 whole entry): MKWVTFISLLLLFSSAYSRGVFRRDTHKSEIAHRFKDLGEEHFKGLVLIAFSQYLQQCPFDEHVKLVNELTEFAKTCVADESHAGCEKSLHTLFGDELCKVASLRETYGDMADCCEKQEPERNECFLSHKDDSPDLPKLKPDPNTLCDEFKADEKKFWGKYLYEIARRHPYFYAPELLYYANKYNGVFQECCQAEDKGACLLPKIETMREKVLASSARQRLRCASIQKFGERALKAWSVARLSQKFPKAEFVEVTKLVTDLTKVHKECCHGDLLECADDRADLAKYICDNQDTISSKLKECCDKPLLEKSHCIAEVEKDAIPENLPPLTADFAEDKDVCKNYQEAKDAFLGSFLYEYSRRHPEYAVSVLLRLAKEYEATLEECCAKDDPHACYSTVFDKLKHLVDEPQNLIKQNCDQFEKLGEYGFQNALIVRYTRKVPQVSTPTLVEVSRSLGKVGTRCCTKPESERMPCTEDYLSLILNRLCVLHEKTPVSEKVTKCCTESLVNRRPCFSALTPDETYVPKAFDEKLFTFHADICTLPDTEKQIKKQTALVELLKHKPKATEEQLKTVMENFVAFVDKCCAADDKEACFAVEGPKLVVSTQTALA

## Clc1ccc(-c2nc(Nc3ccc(-c4nc5ccccc5[nH]4)cc3)nc(N3CCOCC3)n2)cc1
[1]
  growth at 10 µM: -83.3%
[2]
  LC50 (50% net cell kill): 4.33 µM
  CC50: 4.37 µM
[2]; read-out: GI50
  GI50: 0.452 µM
[2]; read-out: TGI
  TGI: 1.64 µM
[2]; read-out: pGI50 (converted)
  GI50: 0.447 µM
[2]; read-out: pTGI (converted)
  TGI: 1.66 µM
[3]; read-out: GI50
  GI50: 0.596 µM
[3]; read-out: TGI
  TGI: 1.86 µM
[3]; read-out: pGI50 (converted)
  GI50: 0.603 µM
[3]; read-out: pTGI (converted)
  TGI: 1.86 µM
[4]
  growth at 10 µM: -77%
[5]
  growth at 10 µM: -74%
[6]
  growth at 10 µM: -96%
[7]
  growth at 10 µM: -87%
[8]; read-out: GI50
  GI50: 0.186 µM
[8]; read-out: TGI
  TGI: 0.391 µM
[8]; read-out: pGI50 (converted)
  GI50: 0.186 µM
[8]; read-out: pTGI (converted)
  TGI: 0.389 µM
[9]; read-out: GI50
  GI50: 0.505 µM
[9]; read-out: TGI
  TGI: 1.94 µM
[9]; read-out: pGI50 (converted)
  GI50: 0.501 µM
[9]; read-out: pTGI (converted)
  TGI: 1.95 µM
[10]
  growth at 1 µM: 17%
[11]
  growth at 10 µM: -72%
[12]
  growth at 100 µM: -27%
[13]
  growth at 1 µM: 72%
[14]
  growth at 0.1 µM: 93%
[15]
  growth at 1 µM: 85%
[16]
  growth at 1 µM: -56%
[17]
  growth at 10 µM: -87.5%
[18]; read-out: GI50
  GI50: 0.631 µM
[18]; read-out: TGI
  TGI: 2.19 µM
[18]; read-out: pGI50 (converted)
  GI50: 0.631 µM
[18]; read-out: pTGI (converted)
  TGI: 2.19 µM
[19]
  K: 4.2 ×10⁷ /M
[20]
  growth at 10 µM: -47%
[21]
  growth at 0.01 µM: 98%
[22]
  growth at 1 µM: 15%
[23]
  growth at 10 µM: -87%
[24]
  growth at 0.1 µM: 95%

## c1ccc2[nH]c(-c3ccc(Nc4nc(N5CCCCC5)nc(N5CCOCC5)n4)cc3)nc2c1
[1]
  growth at 10 µM: 9.79%
[2]
  LC50 (50% net cell kill): > 100 µM
  CC50: > 100 µM
[2]; read-out: GI50
  GI50: 4.28 µM
[2]; read-out: TGI
  TGI: > 100 µM
[2]; read-out: pGI50 (converted)
  GI50: 4.27 µM
[2]; read-out: pTGI (converted)
  TGI: > 100 µM
[3]; read-out: GI50
  GI50: 2.06 µM
[3]; [25]
  CC50: > 100 µM
[3]; read-out: TGI
  TGI: 4.59 µM
[3]; read-out: pGI50 (converted)
  GI50: 2.04 µM
[3]; [26]
  CC50: > 100 µM
[3]; read-out: pTGI (converted)
  TGI: 4.57 µM
[4]
  growth at 10 µM: -53%
[5]
  growth at 10 µM: -36%
[6]
  growth at 10 µM: -37%
[7]
  growth at 10 µM: -78%
[8]; read-out: GI50
  GI50: 2.84 µM
[8]; [25]
  CC50: > 100 µM
[8]; read-out: pGI50 (converted)
  GI50: 2.82 µM
[8]; [26]
  CC50: > 100 µM
[9]; read-out: GI50
  GI50: 4.06 µM
[9]; [25]
  CC50: > 100 µM
[9]; read-out: TGI
  TGI: 29.3 µM
[9]; read-out: pGI50 (converted)
  GI50: 4.07 µM
[9]; [26]
  CC50: > 100 µM
[9]; read-out: pTGI (converted)
  TGI: 29.5 µM
[10]
  growth at 1 µM: 99%
[11]
  growth at 10 µM: -11%
[12]
  growth at 100 µM: -24%
[13]
  growth at 1 µM: 90%
[14]
  growth at 0.1 µM: 95%
[15]
  growth at 1 µM: 91%
[16]
  growth at 1 µM: 76%
[17]
  growth at 10 µM: 45.6%
[18]; read-out: GI50
  GI50: 4.69 µM
[18]; [25]
  CC50: > 100 µM
[18]; read-out: TGI
  TGI: 55.2 µM
[18]; read-out: pGI50 (converted)
  GI50: 4.68 µM
[18]; [26]
  CC50: > 100 µM
[18]; read-out: pTGI (converted)
  TGI: 55 µM
[19]
  K: 5.7 ×10⁴ /M
[20]
  growth at 10 µM: -6%
[21]
  growth at 0.01 µM: 99%
[22]
  growth at 1 µM: 96%
[23]
  growth at 10 µM: -28%
[24]
  growth at 0.1 µM: 97%
